Measured values taken from ChEMBL document CHEMBL4118103, “Synthesis and Bioactivity Investigation of the Individual Components of Cyclic Lipopeptide Antibiotics” (J Med Chem, 2018).
Values after ≈ are worked out from the molar mass of the structure shown. Bridge positions count the residues as written; N and C are the ends. Square brackets hold non-standard residues; d marks the D form. Peptide text beside a SMILES is read from it. * marks the point of attachment. X1 = CC[C@H](C)CCCCC(=O)*; Heptanoyl = CCCCCCC(=O)*; Octanoyl = CCCCCCCC(=O)*; Dab = NCC[C@H](N)C(=O)O

Columns and labels:
[1] = test system: Acinetobacter baumannii; test: Antibacterial activity against Acinetobacter baumannii ATCC 19606 after 18 hrs by agar dilution method; assay type: functional
Outline: (§1)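 Serial two-fold agar dilution per CLSI; bacteria cultured in Mueller-Hinton broth, inoculum about 10^4 cfu/spot; final concentrations 0.03-128 µg/mL; plates incubated 35 °C for 18 h. MIC = lowest concentration preventing visible growth; representative of at least two independent experiments, a third run when the two disagreed.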

[2] = test system: Klebsiella pneumoniae; test: Antibacterial activity against NDM-1 producing Klebsiella pneumoniae ATCC BAA-2146 after 18 hrs by agar dilution method; assay type: functional; outline: as §1
[3] = test system: Pseudomonas aeruginosa; test: Antibacterial activity against Pseudomonas aeruginosa ATCC 27853 after 18 hrs by agar dilution method; assay type: functional; outline: as §1
[4] = test system: Escherichia coli; test: Antibacterial activity against extended-spectrum beta-lactamase producing Escherichia coli isolate 14-11 after 18 hrs by agar dilution method; assay type: functional; outline: as §1
[5] = test system: Klebsiella pneumoniae; test: Antibacterial activity against extended-spectrum beta-lactamase producing Klebsiella pneumoniae 700603 after 18 hrs by agar dilution method; assay type: functional; outline: as §1
[6] = Cytotoxicity against African green monkey Vero cells after 72 hrs by MTT assay; assay type: cell-based; details: chlorocebus sabaeus, Vero cells
Outline: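 Vero cells seeded at 2x10^3 cells/well, incubated 24 h at 37 °C, 5% CO2, then exposed to compound 72 h; MTT added for 2 h, medium removed, formazan dissolved in DMSO, absorbance read at 570 nm. Viability relative to untreated cells (100%); CC50 as mean ± SD of three independent experiments, each in triplicate.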

[7] = test system: Escherichia coli; test: Antibacterial activity against Escherichia coli ATCC 25922 after 18 hrs by agar dilution method; assay type: functional; outline: as §1
[8] = ATCC 19606 = CIP 70.34 = JCM 6841, 18 h
[9] = Klebsiella pneumoniae, 700603, 18 h

| Compound | MIC [1, 8] | MIC ([2]; ATCC BAA-2146, 18 h) | MIC ([3]; ATCC 27853, 18 h) | MIC ([4]; isolate 14-11, 18 h) | MIC [5, 9] | CC50 at 72 h [6] | MIC ([7]; ATCC 25922, 18 h) | MIC ([1]; ATCC 19606 = CIP 70.34 = JCM 6841) | MIC [2] | MIC [3] | MIC [4] | MIC [5] | MIC [7] |
| --- | --- | --- | --- | --- | --- | --- | --- | --- | --- | --- | --- | --- | --- |
| CC[C@H](C)CCCCC(=O)N[C@@H](CCN)C(=O)N[C@H](C(=O)N[C@@H](CCN)C(=O)N[C@H]1CCNC(=O)[C@H]([C@@H](C)O)NC(=O)[C@H](CCN)NC(=O)[C@H](CCN)NC(=O)[C@H]([C@@H](C)CC)NC(=O)[C@@H](CC(C)C)NC(=O)[C@H](CCN)NC1=O)[C@@H](C)O | 1 µg/mL (≈ 0.855 µM) | 1 µg/mL (≈ 0.855 µM) | 2 µg/mL (≈ 1.71 µM) | 0.5 µg/mL (≈ 0.428 µM) | 1 µg/mL (≈ 0.855 µM) | 176 µg/mL (≈ 150 µM) | 1 µg/mL (≈ 0.855 µM) |  |  |  |  |  |  |
| CC[C@H](C)CCCCC(=O)N[C@@H](CCN)C(=O)N[C@H](C(=O)N[C@H](CO)C(=O)N[C@H]1CCNC(=O)[C@H]([C@@H](C)O)NC(=O)[C@H](CCN)NC(=O)[C@H](CCN)NC(=O)[C@H]([C@@H](C)O)NC(=O)[C@@H](Cc2ccccc2)NC(=O)[C@H](CCN)NC1=O)[C@@H](C)O | 0.12 µg/mL (≈ 0.102 µM) | 0.5 µg/mL (≈ 0.424 µM) | 4 µg/mL (≈ 3.39 µM) | 0.5 µg/mL (≈ 0.424 µM) | 1 µg/mL (≈ 0.849 µM) | 160 µg/mL (≈ 136 µM) | 0.25 µg/mL (≈ 0.212 µM) |  |  |  |  |  |  |
| CCCCCCC(=O)N[C@@H](CCN)C(=O)N[C@H](C(=O)N[C@@H](CCN)C(=O)N[C@H]1CCNC(=O)[C@H]([C@@H](C)O)NC(=O)[C@H](CCN)NC(=O)[C@H](CCN)NC(=O)[C@H](CC(C)C)NC(=O)[C@@H](CC(C)C)NC(=O)[C@H](CCN)NC1=O)[C@@H](C)O (Heptanoyl-[Dab]T[Dab][Dab][Dab][dL]L[Dab][Dab]T; lactam 4-C) | 2 µg/mL (≈ 1.75 µM) | 0.5 µg/mL (≈ 0.438 µM) | 1 µg/mL (≈ 0.876 µM) | 0.5 µg/mL (≈ 0.438 µM) | 0.5 µg/mL (≈ 0.438 µM) | 216 µg/mL (≈ 189 µM) | 1 µg/mL (≈ 0.876 µM) |  |  |  |  |  |  |
| CCCCCCCC(=O)N[C@@H](CCN)C(=O)N[C@H](C(=O)N[C@@H](CCN)C(=O)N[C@H]1CCNC(=O)[C@H]([C@@H](C)O)NC(=O)[C@H](CCN)NC(=O)[C@H](CCN)NC(=O)[C@H](CC(C)C)NC(=O)[C@@H](Cc2ccccc2)NC(=O)[C@H](CCN)NC1=O)[C@@H](C)O (Octanoyl-[Dab]T[Dab][Dab][Dab][dF]L[Dab][Dab]T; lactam 4-C) | 0.5 µg/mL (≈ 0.42 µM) | 1 µg/mL (≈ 0.841 µM) | 1 µg/mL (≈ 0.841 µM) | 1 µg/mL (≈ 0.841 µM) | 1 µg/mL (≈ 0.841 µM) | 86 µg/mL (≈ 72.3 µM) | 0.5 µg/mL (≈ 0.42 µM) |  |  |  |  |  |  |
| CCCCCCCC(=O)N[C@@H](CCN)C(=O)N[C@H](C(=O)N[C@@H](CCN)C(=O)N[C@H]1CCNC(=O)[C@H]([C@@H](C)O)NC(=O)[C@H](CCN)NC(=O)[C@H](CCN)NC(=O)[C@H](CC(C)C)NC(=O)[C@@H](CC(C)C)NC(=O)[C@H](CCN)NC1=O)[C@@H](C)O (Octanoyl-[Dab]T[Dab][Dab][Dab][dL]L[Dab][Dab]T; lactam 4-C) | 0.5 µg/mL (≈ 0.433 µM) | 0.5 µg/mL (≈ 0.433 µM) | 1 µg/mL (≈ 0.865 µM) | 0.5 µg/mL (≈ 0.433 µM) | 1 µg/mL (≈ 0.865 µM) | 150 µg/mL (≈ 130 µM) | 0.5 µg/mL (≈ 0.433 µM) |  |  |  |  |  |  |
| CC[C@H](C)CCCCC(=O)N[C@@H](CCN)C(=O)N[C@H](C(=O)N[C@@H](CCN)C(=O)N[C@H]1CCNC(=O)[C@H]([C@@H](C)O)NC(=O)[C@H](CCN)NC(=O)[C@H](CCN)NC(=O)[C@H](CC(C)C)NC(=O)[C@@H](Cc2ccccc2)NC(=O)[C@H](CCN)NC1=O)[C@@H](C)O (X1-[Dab]T[Dab][Dab][Dab][dF]L[Dab][Dab]T; lactam 4-C) | 0.25 µg/mL (≈ 0.208 µM) | 0.25 µg/mL (≈ 0.208 µM) | 2 µg/mL (≈ 1.66 µM) | 0.5 µg/mL (≈ 0.415 µM) | 2 µg/mL (≈ 1.66 µM) | 71 µg/mL (≈ 59 µM) | 1 µg/mL (≈ 0.831 µM) |  |  |  |  |  |  |
| CC[C@H](C)CCCCC(=O)N[C@@H](CCN)C(=O)N[C@H](C(=O)N[C@@H](CCN)C(=O)N[C@H]1CCNC(=O)[C@H]([C@@H](C)O)NC(=O)[C@H](CCN)NC(=O)[C@H](CCN)NC(=O)[C@H](C(C)C)NC(=O)[C@@H](CC(C)C)NC(=O)[C@H](CCN)NC1=O)[C@@H](C)O (X1-[Dab]T[Dab][Dab][Dab][dL]V[Dab][Dab]T; lactam 4-C) | 0.5 µg/mL (≈ 0.433 µM) | 0.5 µg/mL (≈ 0.433 µM) | 2 µg/mL (≈ 1.73 µM) | 0.5 µg/mL (≈ 0.433 µM) | 1 µg/mL (≈ 0.865 µM) | 131 µg/mL (≈ 113 µM) | 0.5 µg/mL (≈ 0.433 µM) |  |  |  |  |  |  |
| COLISTIN |  |  |  |  |  |  |  | 0.5 µg/mL | 1 µg/mL | 2 µg/mL | 0.5 µg/mL | 1 µg/mL | 1 µg/mL |
